CHOP UPR activ – activators of apoptotic arm of unfolded protein response (CHOP). 330,000 tested, 0.34% active. activation, % at 10 µM. CHO-CHOP luciferase reporter, UPR activation, luminescence; percent of tunicamycin response over DMSO baseline;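 active means at 10 µM dose, activation of 40% or more, normalized to positive control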;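 further: 100% = tunicamycin at 10 µg/mL and 0% = DMSO alone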
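measured by = luciferase luminescence | assay system = CHO-CHOP cells, stable luciferase reporter of PERK-eIF2a-CHOP signalling | amount = 500 reporter cells seeded per well | timing = 6 h compound exposure at 37 °C after overnight seeding | controls = positive tunicamycin 10 µg/mL, negative DMSO alone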
Beta apoptosis – blocks beta cell apoptosis; protection from apoptosis, % (test concentration not listed); AID 435005; INS-1E cytokine-induced death, ATP luminescence, 48 h; percent of positive-control rescue, neutral wells zero; 300,000 tested, 0.8% active;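 active means Every replicate reaches about 75%, or at least half do and their mean reaches it too, limit read from the data; inconclusive means At least half of replicates reach the limit but their mean does not; inactive means Under half of replicates reach the limit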;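 further: 0% = cytokine-treated negative control wells and 100% = positive control rescue; higher means more ATP so stronger rescue from cytokine killing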
XBP1 UPR activ – adaptive UPR (XBP1) activation. CHO-XBP1 luciferase reporter, IRE1-XBP1 UPR activation, luminescence; percent of tunicamycin response, DMSO as zero. activation, % at 20 µM. 330,000 tested, 0.33% active;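 active means versus positive control, 20 µM dose yields 30% or more activation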;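 further: 100% = tunicamycin at 10 µg/mL and 0% = DMSO only wells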
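Assay system: CHO-XBP1 luciferase reporter cells; Schedule: 6 h treatment, 37 °C; Detection: glow luminescence from Steady-Glo reagent; Benchmarks: high control tunicamycin 10 µg/mL final, low control DMSO vehicle only.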
CSC inhib – cancer stem cell inhibition | cancer stem cell-like cells viability, luminescence | 300,000 tested, 1.1% active | inhibition, % at 7.5 µM | AID 2717; in the data active means inhibition above about 75%; inconclusive means no clear call, values can overlap the other calls; tested in HMLE shEcad cells
SKKanGAS inh – blocks kanamycin growth of S. pyogenes SKKanGAS strain; BacTiter-Glo, 6 h; inhibition, % at 7.5 µM; 300,000 tested, 1.3% active; AID 1662;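 active means mean replicate score, as percent of positive control median, at least 50; inconclusive means mean below 50 but one replicate at or above 50; inactive means mean and every replicate below 50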;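 further: strain carries kanamycin resistance gene driven by streptokinase promoter and grows in 40 µg/ml kanamycin; loss of luminescence reflects streptokinase promoter inhibition or plain growth inhibition; 0% = median of DMSO wells and 100% = positive control at its reference dose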
Mdm2 MdmX PPI – inhibitors of human Mdm2/MdmX interaction. 330,000 tested, 3% active. SaOS-2 split-luciferase Mdm2/MdmX complementation, luminescence. AID 485346. inhibition, % at 8 µM;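 active means inhibition of at least 50% at 8 µM in the primary screen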
Target sequence (O15151 whole entry, looked up): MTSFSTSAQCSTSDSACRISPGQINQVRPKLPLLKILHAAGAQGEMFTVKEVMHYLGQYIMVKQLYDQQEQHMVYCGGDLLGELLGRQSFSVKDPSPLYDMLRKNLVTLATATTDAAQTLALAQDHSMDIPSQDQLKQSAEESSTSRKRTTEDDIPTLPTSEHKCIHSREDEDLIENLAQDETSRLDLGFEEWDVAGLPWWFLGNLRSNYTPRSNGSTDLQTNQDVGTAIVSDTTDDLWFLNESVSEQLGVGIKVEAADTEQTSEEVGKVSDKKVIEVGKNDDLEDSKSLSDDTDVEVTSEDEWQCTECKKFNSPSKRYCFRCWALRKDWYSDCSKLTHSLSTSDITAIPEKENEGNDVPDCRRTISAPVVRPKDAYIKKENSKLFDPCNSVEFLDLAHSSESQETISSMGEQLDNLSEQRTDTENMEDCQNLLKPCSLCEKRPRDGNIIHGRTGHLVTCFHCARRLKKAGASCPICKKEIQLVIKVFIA
Target sequence (Q00987 whole entry, looked up): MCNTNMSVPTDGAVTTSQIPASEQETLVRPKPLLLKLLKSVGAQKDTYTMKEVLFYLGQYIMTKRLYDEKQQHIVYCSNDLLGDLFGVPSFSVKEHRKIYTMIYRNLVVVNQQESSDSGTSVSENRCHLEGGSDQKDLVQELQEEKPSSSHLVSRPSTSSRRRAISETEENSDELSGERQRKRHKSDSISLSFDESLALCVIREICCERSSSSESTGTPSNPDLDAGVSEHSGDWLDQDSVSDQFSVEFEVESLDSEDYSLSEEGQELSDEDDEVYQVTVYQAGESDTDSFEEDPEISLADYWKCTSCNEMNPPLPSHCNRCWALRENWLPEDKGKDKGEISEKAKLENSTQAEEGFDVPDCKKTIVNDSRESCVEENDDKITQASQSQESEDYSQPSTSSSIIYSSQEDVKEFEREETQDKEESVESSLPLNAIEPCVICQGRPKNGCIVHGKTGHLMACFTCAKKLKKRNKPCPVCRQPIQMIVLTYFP
* = called active by the depositor; ? = inconclusive; . = no result shown. A selection: hits, their analogues and other compounds. The true share with any hit is near 4.8%.

SMILES	CHOP UPR activ	Beta apoptosis	XBP1 UPR activ	CSC inhib	SKKanGAS inh	Mdm2 MdmX PPI
O=C(Oc1cccc(Nc2ncnc3ccccc23)c1)c1ccccc1Cl	5	18	1	0	61*	46
CCC(C)N1C(=O)S/C(=C/c2ccc3c(c2)n(C)c(=O)n3C)C1=O (stereo not given)	0	.	1	-9	19	42
Cc1cccc(CCNc2nc3ccccc3n3nnnc23)c1	18	5	2	4	10	0
O=C1/C(=C/c2cccnc2)SC(=NCc2ccccc2)N1Cc1ccccc1	0	-5	-3	.	54*	14
O=C(NCc1ccc(Cl)cc1)C1CCN(C(=O)c2ccc(Cl)cc2)CC1	-1	.	-1	.	.	-1
COc1ccc(-c2cc(C(F)(F)F)c3c(n2)sc2c(O)cc(=O)[nH]c23)c(OC)c1	2	5	4	52	55*	-7
CC(C)(CN1CCN(Cc2ccccc2)CC1)NS(=O)(=O)c1ccccc1	-1	4	0	76*	-5	-7
CCCOc1c(Cl)cc(C(=O)Nc2ccc3c(c2)OCO3)cc1OCC	1	15	0	79*	8	39
O=C(Oc1ccc(-c2cnc3ccccc3n2)cc1)c1ccc(Cl)c([N+](=O)[O-])c1	5	-8	9	-10	74*	-69
CCC1CCCCN1C(=O)CCCOc1ccccc1 (stereo not given)	5	-4	-3	2	6	1
CN(C)/C=C(\C=N\OCc1ccc(Cl)cc1Cl)C(=O)Nc1ccc(Cl)c(Cl)c1	-3	-1	4	85*	113*	5
Cc1ccc(OCCC(=O)N(CCC(C)C)c2c(N)n(Cc3ccccc3)c(=O)[nH]c2=O)cc1	2	1	0	-6	2	18
Cc1ccc(CNC(=O)C2CCCN(c3ncnc4c3nc3n4CCCCC3)C2)cc1 (stereo not given)	0	5	-4	1	0	-3
COC(=O)c1cc(=O)n(Cc2ccc(F)cc2)c(=Nc2ccccc2)s1	4	4	2	86*	17	47
COc1ccc(N(C(=O)CCl)C(C(=O)NCCc2ccccc2)c2cccs2)cc1 (stereo not given)	.	-4	.	111*	-5	.
COc1ccc2c(c1)CCc1c(C(=O)N3CCOCC3)noc1-2	2	-6	1	3	-5	-46
O=C(c1ccccn1)N1CCCC(N2CCN(c3ccccc3)CC2)C1 (stereo not given)	0	-4	-1	-12	2	-4
Cn1c(=O)c2c(nc(NCCNC(=O)c3ccco3)n2Cc2ccc(Cl)cc2Cl)n(C)c1=O	0	5	-4	-6	-2	-4
COc1ccc(C(C)(C)C)cc1NC(=O)Nc1ccc2c(c1)OCO2	0	5	2	83*	10	48
Cc1cccc(C(=O)Nc2ccc(C(=O)/C=C/c3cccnc3)cc2)c1	.	101*	.	52	4	.
Cc1cc(C(=O)OCC(=O)N2CCN(C(=O)c3ccco3)CC2)c(C)n1-c1ccc(F)cc1	0	-1	1	20	-10	-12
CCCOc1ccc(CC(=O)NCCc2ccccc2)cc1OC	-1	.	-1	.	1	-6
Cc1ccc(O)c(/C=N/NC(=O)c2[nH]ncc2Br)c1	2	84*	0	17	3	-19
COc1ccccc1C#Cc1ccc2c(=O)c3ccccc3n(C)c2c1	6	5	2	45	6	0
O=C(O)c1cc(S(=O)(=O)N2CCN(C(c3ccccc3)c3ccccc3)CC2)ccc1Cl	0	-4	-5	-1	12	1
SMILES	CHOP UPR activ	Beta apoptosis	XBP1 UPR activ	CSC inhib	SKKanGAS inh	Mdm2 MdmX PPI
CCn1c(=O)n(CC)c2cc(N3CCCC3)c(NC(=O)c3ccccc3F)cc21	-2	2	5	31	-3	11
Cc1cc(C)cc(-n2cccc2/C=C2/C(=N)N3C(=NC2=O)SN=C3S(C)(=O)=O)c1	-1	2	2	72	71*	21
Cc1cccc2c(C(=O)N3CCN(c4ccccn4)CC3)cc(-c3cccc(Br)c3)nc12	2	112*	-2	22	17	36
Cc1ccc(Cc2cnc(N3C(=N)SC(C)C3=O)s2)cc1 (stereo not given)	0	8	-4	43	90*	10
CC(OC(=O)c1ccc(NC(=O)CC#N)cc1)C(=O)Nc1ccc(Oc2ccccc2)cc1 (stereo not given)	0	-1	-5	8	-7	18
Cc1cc(N2CCCCC2)n2ncc(-c3ccc(Cl)cc3)c2n1	4	1	6	84*	18	49
Cc1cccc(Cc2cnc(N3C(=N)SC(c4ccccc4)C3=O)s2)c1 (stereo not given)	0	12	0	-11	106*	22
CSc1cnn(Cc2ccccc2)c(=O)c1SCc1ccccc1	.	6	.	23	68*	.
O=C1CN(C(=O)COC(=O)CCS(=O)(=O)c2ccccc2Cl)c2ccccc2N1	4	-6	0	-5	.	14
CCOC(=O)C(=NCCCN1CCOCC1)NNc1cccc(C(F)(F)F)c1	-1	-2	-1	86*	4	2
CCCCN(CC)S(=O)(=O)c1ccc(C(=O)Nc2nnc(-c3ccccc3Cl)o2)cc1	10	14	-1	-9	99*	8
CCCCCn1ccc(=N)cc1	-4	72	-3	6	-2	12
O=C(Oc1c(Cl)cc(Cl)c2cccnc12)c1cccc([N+](=O)[O-])c1	0	65	7	177*	88*	50
COc1ccc(/C=N/NC(=O)c2cccc(C(=O)N/N=C/c3ccc(OC)c(OC)c3)n2)cc1OC	-1	.	-4	.	-1	1
O=C(Cn1cncn1)N/N=C/c1cc([N+](=O)[O-])ccc1O	0	12	-1	8	3	0
COc1ccc(CC(=O)N2CCc3cc(OC)c(OC)cc3C2C)c(OC)c1 (stereo not given)	0	-4	-6	-9	-6	28
CCc1ccc(NC(=O)CCn2c(=O)c3cccn3c3ccccc32)cc1	0	49	-1	22	5	38
CC(=O)Nc1nc2ccccc2n1CCOc1ccccc1	-1	7	4	2	63*	25
O=C(CSc1nnc(CNC(=O)c2ccc(F)cc2)o1)NCc1ccccc1Cl	1	.	-2	-5	51*	6
COc1ccc(C(=O)NCCCN=C2NS(=O)(=O)c3ccccc32)cc1	-1	-6	0	.	-4	10
c1ccc(-c2nc3ccccn3c2NC2CCCC2)nc1	-1	.	-3	2	75*	30
C[C@H](CO)N1C[C@H](C)[C@@H](CN(C)S(=O)(=O)c2cccs2)Oc2c(NC(=O)NC3CCCCC3)cccc2C1=O	1	-5	-2	.	.	-31
CCOc1ccccc1NC(=O)CCSc1nc2n[nH]c(C)c2c(=N)n1-c1ccccc1Cl	7	9	110*	13	-1	28

High-throughput results: PubChem BioAssay, several laboratories
